Assay results reported in ChEMBL document CHEMBL4052792, “3-Hydroxykynurenine, a Tryptophan Metabolite Generated during the Infection, Is Active Against Trypanosoma cruzi” (ACS Med Chem Lett, 2017).
Calls of active or inactive are those of the source. The rule behind the calls is not given here.

Legend:
Trypanosoma cruzi [1] = test: Trypanocidal activity against Trypanosoma cruzi Tulahuen trypomastigotes infected in mouse whole blood assessed as increase in parasite death at 0.2 uM by trypan blue assay; assay type: functional; settings: TDE = time-dependent effect
Trypanosoma cruzi [2] = test: Trypanocidal activity against Trypanosoma cruzi Tulahuen trypomastigotes assessed as reduction in parasites after 72 hrs by trypan blue assay; assay type: functional
In short: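 Bloodstream trypomastigotes were incubated at 37 °C in culture medium alone or with increasing doses for 24, 48 and 72 h. Parasite death was scored as percentage by trypan blue exclusion. Results are means ± SD of three independent experiments.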

Trypanosoma cruzi [3] = test: Reduction of mitochondrial membrane potential in Trypanosoma cruzi Tulahuen trypomastigotes after 24 hrs by Rh123/PI staining-based flow cytometric analysis; assay type: functional
In short: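 Trypomastigotes were treated with 3-HK for 24 h at 37 °C, then incubated with PI plus Rh123. Rh123 fluorescence was read by flow cytometry in PI-negative (live) parasites. The depolarized fraction was taken as the low-fluorescence M2 population. Index of variation = (treated median − control median)/control median. Three experiments were run.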

Trypanosoma cruzi [4] = test: Trypanocidal activity against Trypanosoma cruzi Tulahuen amastigotes infected in BALB/C mouse bone marrow derived macrophages assessed as parasite infected macrophages at 0.2 uM treated for 24 hrs followed by compound washout measured after 48 hrs by immunofluorescence assay (reference value: 26.84 +/- 7.81%); assay type: functional
Trypanosoma cruzi [5] = test: Trypanocidal activity against Trypanosoma cruzi Tulahuen amastigotes infected in BALB/C mouse bone marrow derived macrophages assessed as parasite infected macrophages at 2 uM treated for 24 hrs followed by compound washout measured after 48 hrs by immunofluorescence assay (reference value: 26.84 +/- 7.81%); assay type: functional
Trypanosoma cruzi [6] = test: Trypanocidal activity against Trypanosoma cruzi Tulahuen amastigotes infected in BALB/C mouse bone marrow derived macrophages assessed as parasite infected macrophages at 20 uM treated for 24 hrs followed by compound washout measured after 48 hrs by immunofluorescence assay (reference value: 26.84 +/- 7.81%); assay type: functional
Trypanosoma cruzi [7] = test: Trypanocidal activity against Trypanosoma cruzi Tulahuen amastigotes infected in BALB/C mouse bone marrow derived macrophages assessed as parasite infected macrophages at 200 uM treated for 24 hrs followed by compound washout measured after 48 hrs by immunofluorescence assay (reference value: 26.84 +/- 7.81%); assay type: functional
Trypanosoma cruzi [8] = test: Trypanocidal activity against Trypanosoma cruzi Tulahuen amastigotes infected in BALB/C mouse bone marrow derived macrophages assessed as parasite infected macrophages at 1500 uM treated for 24 hrs followed by compound washout measured after 48 hrs by immunofluorescence assay (reference value: 26.84 +/- 7.81%); assay type: functional
Trypanosoma cruzi [9] = test: Trypanocidal activity against Trypanosoma cruzi Tulahuen amastigotes infected in BALB/C mouse bone marrow derived macrophages assessed as parasite infected macrophages at 1800 uM treated for 24 hrs followed by compound washout measured after 48 hrs by immunofluorescence assay (reference value: 26.84 +/- 7.81%); assay type: functional
Trypanosoma cruzi [10] = test: Trypanocidal activity against Trypanosoma cruzi Tulahuen amastigotes infected in BALB/C mouse bone marrow derived macrophages assessed as endocytic index at 20 uM treated for 24 hrs followed by compound washout measured after 48 hrs by immunofluorescence assay (reference value: 213.66 +/- 58.79); assay type: functional
Trypanosoma cruzi [11] = test: Trypanocidal activity against Trypanosoma cruzi Tulahuen amastigotes infected in BALB/C mouse bone marrow derived macrophages assessed as endocytic index at 200 uM treated for 24 hrs followed by compound washout measured after 48 hrs by immunofluorescence assay (reference value: 213.66 +/- 58.79); assay type: functional
Trypanosoma cruzi [12] = test: Trypanocidal activity against Trypanosoma cruzi Tulahuen amastigotes infected in BALB/C mouse bone marrow derived macrophages assessed as endocytic index at 800 uM treated for 24 hrs followed by compound washout measured after 48 hrs by immunofluorescence assay (reference value: 213.66 +/- 58.79); assay type: functional
Trypanosoma cruzi [13] = test: Trypanocidal activity against Trypanosoma cruzi Tulahuen amastigotes infected in BALB/C mouse bone marrow derived macrophages assessed as endocytic index at 1200 uM treated for 24 hrs followed by compound washout measured after 48 hrs by immunofluorescence assay (reference value: 213.66 +/- 58.79); assay type: functional
Trypanosoma cruzi [14] = test: Trypanocidal activity against Trypanosoma cruzi Tulahuen amastigotes infected in BALB/C mouse bone marrow derived macrophages assessed as endocytic index at 1800 uM treated for 24 hrs followed by compound washout measured after 48 hrs by immunofluorescence assay (reference value: 213.66 +/- 58.79); assay type: functional
Trypanosoma cruzi [15] = test: Trypanocidal activity against Trypanosoma cruzi Tulahuen amastigotes infected in BALB/C mouse bone marrow derived macrophages assessed as endocytic index at 2000 uM treated for 24 hrs followed by compound washout measured after 48 hrs by immunofluorescence assay (reference value: 213.66 +/- 58.79); assay type: functional
Trypanosoma cruzi [16] = test: Trypanostatic activity against Trypanosoma cruzi Tulahuen amastigotes infected in BALB/C mouse bone marrow derived macrophages assessed as swollen mitochondrion at 20 uM after 24 hrs by transmission electron microscopic analysis; assay type: functional
In short: (§1)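 Bone marrow-derived macrophages were infected for 24 h, then exposed to 20 μM for 24 h or left untreated. Intracellular amastigote ultrastructure was examined by transmission electron microscopy, covering mitochondrion, nucleus, kinetoplast, flagellum, flagellar pocket, subpellicular microtubules and cytoplasmic structures.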

Trypanosoma cruzi [17] = test: Trypanostatic activity against Trypanosoma cruzi Tulahuen amastigotes infected in BALB/C mouse bone marrow derived macrophages assessed as effect on flagellar pocket at 20 uM after 24 hrs by transmission electron microscopic analysis; assay type: functional; in short: as §1
PBMC = test: Cytotoxicity against human PBMC assessed as reduction in cell viability at 0.2 to 2000 uM after 24 hrs by trypan blue exclusion assay; assay type: cell-based
In short: (§2)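 Mammalian cells (human PBMC, Swan 71, Jurkat; bone marrow-derived macrophages; J774) were exposed to 3-HK at 0.2 to 2000 μM for 24 h. Viability was then scored by trypan blue exclusion.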

[18] = Cytotoxicity against BALB/C mouse BMDM assessed as reduction in cell viability at 0.2 to 2000 uM after 24 hrs by trypan blue exclusion assay; assay type: cell-based; in short: as §2
[19] = Induction of apoptosis in BALB/C mouse BMDM assessed as cells with hypodiploid DNA content at 200 uM after 24 hrs by FITC/propidium iodide staining based flow cytometric analysis (reference value: 29.9%); assay type: functional
[20] = Induction of apoptosis in BALB/C mouse BMDM assessed as cells with hypodiploid DNA content at 2000 uM after 24 hrs by FITC/propidium iodide staining based flow cytometric analysis (reference value: 29.9%); assay type: functional
Enterococcus faecalis = test: Antimicrobial activity against vancomycin-resistant Enterococcus faecalis NCTC12201 after 8 hrs; assay type: functional; settings: NCTC12201, 8 h
Candida albicans = test: Antimicrobial activity against Candida albicans ATCC10231 after 10 to 20 hrs; assay type: functional
Trypanosoma cruzi [21] = test: Trypanocidal activity against Trypanosoma cruzi Tulahuen amastigote forms infected in BALB/C mouse bone marrow derived macrophages assessed as decrease in parasite growth at 200 uM after 72 hrs by immunofluorescence assay; assay type: functional
In short: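 Macrophages were infected with trypomastigotes and treated with 3-HK for 24 h. Immunofluorescence counts were made at 72 h post-infection. Intracellular parasites per 200 cells were expressed relative to medium-treated cultures, and infected cells were counted among 200 macrophages. Data are means ± SD of four independent experiments.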

Trypanosoma cruzi [22] = test: Trypanocidal activity against Trypanosoma cruzi Tulahuen trypomastigotes in culture medium after 48 hrs by trypan blue assay

For `Nc1c(O)cccc1C(=O)C[C@H](N)C(=O)O`, the Activity (Trypanosoma cruzi [1]) was “Tde”, the IC50 (Trypanosoma cruzi [2]) was 20 to 200 µM and the Activity (Trypanosoma cruzi [3]) was “Dose-dependent effect”. The Activity (Trypanosoma cruzi [4]) was 10.85%, the Activity (Trypanosoma cruzi [5]) was 12.4% and the Activity (Trypanosoma cruzi [6]) was 8.63%. For the same compound, the Activity (Trypanosoma cruzi [7]) was 7.76%, the Activity (Trypanosoma cruzi [8]) was 18.07% and the Activity (Trypanosoma cruzi [9]) was 14.32%. It also gave an Activity (Trypanosoma cruzi [10]) of 51.74, an Activity (Trypanosoma cruzi [11]) of 51.43 and an Activity (Trypanosoma cruzi [12]) of 99.39. The Activity (Trypanosoma cruzi [13]) was 106.06, the Activity (Trypanosoma cruzi [14]) was 110.69 and the Activity (Trypanosoma cruzi [15]) was 104.34. For the same compound, the Activity (Trypanosoma cruzi [16]) was “Active”, the Activity (Trypanosoma cruzi [17]) was “inactive” and the Activity (PBMC) was “Non-Toxic”. For the same compound, the Activity [18] was “Non-Toxic”, the Activity [19] was 35.4% and the Activity [20] was 26.4%. For the same compound, the IC50 (Enterococcus faecalis) was 30 to 137 µM, the IC50 (Candida albicans) was 30 to 137 µM and the Activity (Trypanosoma cruzi [21]) was “Active”. The IC50 (Trypanosoma cruzi [22]) was 200 µM.
